# Experiments:
# [1] = biological target: Fatty acid synthase (Rattus norvegicus, UniProt P12785); experiment: Inhibition of rat liver FAS by Coomassie blue staining
# Procedure, shortened: (§1)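 Rat liver FAS purified, about 90% pure by SDS-PAGE with Coomassie staining. Enzyme, compound, NADPH and acetyl-CoA preincubated in K2HPO4 buffer pH 7.0 for 30 min at 37 °C. Malonyl-CoA then added and NADPH oxidation followed at 340 nm for 3 min at 37 °C. IC50 by linear regression, mean of triplicates. Single-point data given as % inhibition at 60 µM.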
# [2] = Cytotoxicity against human HLF by MTT assay; assay type: cell-based; conditions: HLF cells, read-out: TC50 (the source's name)
# Procedure, shortened: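 Human embryonic lung fibroblasts (HLF), viability read by MTT method. TC50 values are means of three experiments.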
# [3] = system: FAS; experiment: Therapeutic index, ratio of TC50 for human HLF to IC50 for rat liver FAS; conditions: HLF cells (TC50)
# Procedure, shortened: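 In vitro therapeutic index = TC50 (HLF cells, MTT) / IC50 (purified rat liver FAS, NADPH oxidation at 340 nm).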
# [4] = system: HL-60; experiment: Cytotoxicity against human HL60 cells assessed as cell viability after 2 hrs by MTT assay; assay type: functional, cell-based; conditions: HL-60, 2 h
# Procedure, shortened: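 HL60 cells in exponential growth suspended in 1640 medium, about 2×10^4 cells/well. Serially diluted compound (DMSO solution) added, then 2 h incubation at 37 °C in 5% CO2. Viable cells counted by MTT. […] given ± SD from three repeats.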
# [5] = system: HeLa; experiment: Cytotoxicity against human HeLa cells after 20 hrs by trypan blue exclusion assay; assay type: functional, cell-based
# Procedure, shortened: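 HeLa cells kept in DMEM with 10% fetal calf serum at 37 °C, 5% CO2, for 24 h. About 2.5×10^4 cells/well exposed to graded concentrations (DMSO solution) for 20 h. Cells then trypsinized and counted by trypan-blue exclusion. Three repeats gave SD.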
# [6] = biological target: Fatty acid synthase (Rattus norvegicus) (UniProt P12785); experiment: Inhibition of rat liver FAS at 60 uM by Coomassie blue staining; procedure, shortened: as §1
# Fatty acid synthase (Rattus norvegicus), sequence (P12785 whole entry): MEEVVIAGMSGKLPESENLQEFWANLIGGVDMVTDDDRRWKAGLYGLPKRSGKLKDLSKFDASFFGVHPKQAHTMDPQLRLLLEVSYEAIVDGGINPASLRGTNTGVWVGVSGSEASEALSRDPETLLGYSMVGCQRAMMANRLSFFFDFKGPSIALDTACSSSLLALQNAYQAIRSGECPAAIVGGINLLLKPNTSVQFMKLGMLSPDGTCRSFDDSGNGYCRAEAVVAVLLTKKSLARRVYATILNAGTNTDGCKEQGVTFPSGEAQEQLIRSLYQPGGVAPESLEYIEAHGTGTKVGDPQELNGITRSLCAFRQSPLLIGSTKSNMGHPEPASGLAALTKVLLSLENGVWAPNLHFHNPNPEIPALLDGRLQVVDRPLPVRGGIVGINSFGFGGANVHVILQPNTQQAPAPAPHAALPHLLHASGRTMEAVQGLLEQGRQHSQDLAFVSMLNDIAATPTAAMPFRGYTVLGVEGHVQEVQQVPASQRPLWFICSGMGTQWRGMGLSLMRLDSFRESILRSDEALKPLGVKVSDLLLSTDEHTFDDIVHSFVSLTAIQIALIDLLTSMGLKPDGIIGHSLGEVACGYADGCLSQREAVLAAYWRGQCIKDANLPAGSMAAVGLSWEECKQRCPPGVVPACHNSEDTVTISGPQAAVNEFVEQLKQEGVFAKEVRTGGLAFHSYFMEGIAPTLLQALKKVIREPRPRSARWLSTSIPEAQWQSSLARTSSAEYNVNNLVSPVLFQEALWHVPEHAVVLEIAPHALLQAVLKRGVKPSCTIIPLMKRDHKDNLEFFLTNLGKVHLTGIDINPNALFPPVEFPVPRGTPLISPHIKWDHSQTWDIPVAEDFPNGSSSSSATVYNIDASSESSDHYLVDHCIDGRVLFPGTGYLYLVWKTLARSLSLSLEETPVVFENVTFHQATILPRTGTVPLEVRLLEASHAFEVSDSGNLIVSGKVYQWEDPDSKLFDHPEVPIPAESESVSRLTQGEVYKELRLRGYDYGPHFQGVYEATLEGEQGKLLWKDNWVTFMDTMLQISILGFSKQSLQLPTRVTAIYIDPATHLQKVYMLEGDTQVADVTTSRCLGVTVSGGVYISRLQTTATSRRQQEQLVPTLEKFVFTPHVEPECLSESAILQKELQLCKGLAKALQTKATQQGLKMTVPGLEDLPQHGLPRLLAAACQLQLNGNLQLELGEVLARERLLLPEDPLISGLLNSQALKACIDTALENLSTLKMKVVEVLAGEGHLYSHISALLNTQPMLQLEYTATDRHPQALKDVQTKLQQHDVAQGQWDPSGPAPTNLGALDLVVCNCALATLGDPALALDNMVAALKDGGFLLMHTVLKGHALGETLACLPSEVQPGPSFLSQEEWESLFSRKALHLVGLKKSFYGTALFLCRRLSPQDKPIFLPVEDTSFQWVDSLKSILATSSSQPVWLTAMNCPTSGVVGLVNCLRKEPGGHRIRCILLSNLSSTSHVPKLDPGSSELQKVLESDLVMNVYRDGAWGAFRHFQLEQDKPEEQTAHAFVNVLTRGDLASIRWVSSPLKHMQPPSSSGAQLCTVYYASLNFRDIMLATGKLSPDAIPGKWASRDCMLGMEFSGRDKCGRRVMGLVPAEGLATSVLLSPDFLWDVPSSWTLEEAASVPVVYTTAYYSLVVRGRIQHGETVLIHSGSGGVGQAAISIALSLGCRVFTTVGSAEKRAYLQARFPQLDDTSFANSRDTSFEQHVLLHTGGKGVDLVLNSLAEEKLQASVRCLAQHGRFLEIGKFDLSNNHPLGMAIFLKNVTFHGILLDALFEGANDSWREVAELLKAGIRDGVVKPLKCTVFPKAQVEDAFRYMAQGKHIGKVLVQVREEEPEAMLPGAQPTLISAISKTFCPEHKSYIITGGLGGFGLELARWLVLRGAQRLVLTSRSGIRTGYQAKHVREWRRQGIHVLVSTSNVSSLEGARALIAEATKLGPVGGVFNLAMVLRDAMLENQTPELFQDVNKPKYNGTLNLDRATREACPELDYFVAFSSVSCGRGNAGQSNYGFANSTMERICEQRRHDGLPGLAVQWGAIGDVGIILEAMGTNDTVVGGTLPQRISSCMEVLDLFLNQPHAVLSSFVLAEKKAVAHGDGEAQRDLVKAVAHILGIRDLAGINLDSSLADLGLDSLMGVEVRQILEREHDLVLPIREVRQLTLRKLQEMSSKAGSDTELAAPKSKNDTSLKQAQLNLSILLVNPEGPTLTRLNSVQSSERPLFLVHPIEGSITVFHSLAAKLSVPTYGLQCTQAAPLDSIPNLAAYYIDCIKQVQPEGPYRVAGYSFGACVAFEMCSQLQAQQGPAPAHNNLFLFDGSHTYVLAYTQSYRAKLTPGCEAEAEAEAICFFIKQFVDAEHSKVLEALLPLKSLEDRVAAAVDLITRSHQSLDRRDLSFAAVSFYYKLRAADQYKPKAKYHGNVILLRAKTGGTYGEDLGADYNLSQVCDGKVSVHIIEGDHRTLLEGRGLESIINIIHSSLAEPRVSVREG
# Fatty acid synthase, sequence (P12785 whole entry): as above
Structure (SMILES),IC50 [1],CC50 [2],inhibition [6],further results
C=C1C(=O)S[C@H](CCCCCCCC)[C@H]1C(=O)O,2.56 µM,23.7 µM,,selectivity ratio [3]: 9.26; IC50 [4]: 5.38 µM; IC50 [5]: 46.1 µM
CCCCCCCCCCC[C@@H]1OC(=O)c2ccccc2[C@H]1C(=O)O (relative stereo),19.5 µM,94.2 µM,,selectivity ratio [3]: 4.84
CCCCCCCC[C@@H]1OC(=O)c2ccccc2[C@H]1C(=O)O (relative stereo),88.6 µM,,,
CCCCCC[C@@H]1OC(=O)c2ccccc2[C@H]1C(=O)O (relative stereo),,,19.4%,
CCCCCCCCC[C@H]1OC(=O)C(C)(C)[C@@H]1C(=O)O (relative stereo),,,23.8%,
CCCCCCCCCC[C@H]1OC(=O)C(=C(C)C)[C@@H]1C(=O)O (relative stereo),122 µM,> 200 µM,,
CCCCCCCCCCC[C@H]1OC(=O)C(=C(C)C)[C@@H]1C(=O)O (relative stereo),27.5 µM,153 µM,,selectivity ratio [3]: 5.57
C=C1C(=O)O[C@H](CCCCCCCC)[C@H]1C(=O)O,,,,selectivity ratio [3]: 5.61
CCCCCCCCC[C@H]1OC(=O)C(=C(C)C)[C@@H]1C(=O)O (relative stereo),,,38.4%,
C=C1C(=O)S[C@H](CCCCCCCCCC)[C@H]1C(=O)O,1.19 µM,6.8 µM,,
CCCCCCCC[C@H]1OC(=O)C(C)(C)[C@@H]1C(=O)O (relative stereo),,,16.7%,
CCCCCCCCC[C@@H]1OC(=O)c2ccccc2[C@H]1C(=O)O (relative stereo),29.8 µM,,,
C=C1C(=O)S[C@H](CCCCCCCCC)[C@H]1C(=O)O,2.28 µM,6.86 µM,,
CCCCCCC[C@@H]1OC(=O)c2ccccc2[C@H]1C(=O)O (relative stereo),,,35.9%,
CCCCCCCC[C@H]1OC(=O)C(=C(C)C)[C@@H]1C(=O)O (relative stereo),,,17.4%,
C=C1C(=O)S[C@H](CCCCCC)[C@H]1C(=O)O,16.7 µM,96.4 µM,,selectivity ratio [3]: 5.76
CCCCCCCCCC[C@@H]1OC(=O)c2ccccc2[C@H]1C(=O)O (relative stereo),24.2 µM,> 200 µM,,
C=C1C(=O)S[C@H](CCCCCCCCCCC)[C@H]1C(=O)O,0.79 µM,4.75 µM,,
